Reference: ChEMBL document CHEMBL1146904, “Potent 4-amino-5-azaindole factor VIIa inhibitors” (Bioorg Med Chem Lett, 2006)

Tests used:
[1] = molecular target: Coagulation factor VII/tissue factor (Homo sapiens) (UniProt P08709+P13726); test: Anticoagulant potency in human plasma by PT assay; type: functional, cell-free
Outline: (§1)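 Clotting time measured at 37 °C in human plasma on an automated coagulometer, following the manufacturer's instructions. Tissue-factor-dependent clotting was read by PT. Tissue-factor-independent (intrinsic pathway) clotting was read by aPTT.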

[2] = Anticoagulant potency in human plasma by aPTT assay; type: functional; outline: as §1
Coagulation factor VII = molecular target: T1, Coagulation factor VII (Homo sapiens, UniProt P08709); test: Binding affinity to f7a/TF complex
T1 sequence (P08709 whole entry): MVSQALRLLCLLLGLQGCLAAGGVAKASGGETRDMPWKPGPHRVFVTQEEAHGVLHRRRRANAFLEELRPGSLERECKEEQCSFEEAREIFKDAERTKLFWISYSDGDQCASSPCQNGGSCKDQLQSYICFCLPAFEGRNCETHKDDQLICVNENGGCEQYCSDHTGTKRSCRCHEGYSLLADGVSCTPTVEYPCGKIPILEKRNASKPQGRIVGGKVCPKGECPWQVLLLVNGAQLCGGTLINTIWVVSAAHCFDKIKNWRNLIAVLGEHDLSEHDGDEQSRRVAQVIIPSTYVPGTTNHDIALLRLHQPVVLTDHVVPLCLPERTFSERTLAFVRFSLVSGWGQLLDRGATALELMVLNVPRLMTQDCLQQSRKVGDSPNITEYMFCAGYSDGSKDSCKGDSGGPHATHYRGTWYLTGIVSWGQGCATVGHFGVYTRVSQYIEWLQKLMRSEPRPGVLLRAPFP

Trypsin = Trypsin (Homo sapiens, UniProt P07477+P07478+P35030); test: Binding affinity to trypsin; type: protein assay
Prothrombin = Prothrombin (Homo sapiens, UniProt P00734); test: Binding affinity to thrombin
Coagulation factor X = Coagulation factor X (Homo sapiens, UniProt P00742); test: Binding affinity to f10a
Coagulation factor X, sequence (P00742 41-179 limits assumed): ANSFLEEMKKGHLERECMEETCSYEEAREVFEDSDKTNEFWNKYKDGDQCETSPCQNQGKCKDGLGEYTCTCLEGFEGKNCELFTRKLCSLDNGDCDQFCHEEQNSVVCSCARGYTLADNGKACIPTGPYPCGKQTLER
Coagulation factor X, sequence (P00742 235-488 limits assumed): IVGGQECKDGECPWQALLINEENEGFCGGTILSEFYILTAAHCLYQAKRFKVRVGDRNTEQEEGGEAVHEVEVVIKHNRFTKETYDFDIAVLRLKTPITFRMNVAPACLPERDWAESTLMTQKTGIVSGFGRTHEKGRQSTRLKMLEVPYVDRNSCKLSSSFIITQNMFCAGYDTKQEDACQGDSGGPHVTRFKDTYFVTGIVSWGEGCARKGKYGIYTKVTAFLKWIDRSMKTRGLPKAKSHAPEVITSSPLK

SMILES | 2PT [1] [µM] | Ki (Coagulation factor VII) [µM] | Ki (Trypsin) [µM] | Ki (Prothrombin) [µM] | Ki (Coagulation factor X) [µM] | 2aPTT [2] [µM]
N=C(N)c1ccc2[nH]c(-c3cccc(-c4cc(CNC(N)=O)ccc4O)c3O)nc2c1 | – | – | 3.6 | 90 | 2.7 | –
O=C(NCc1cccc(-c2cccc(-c3cc4c[nH]ccc-4n3)c2O)c1)[C@@H](O)Cc1ccccc1 | – | 0.22 | 12 | 100 | 30 | –
CC(C)(C(=O)O)c1cc(-c2cccc(CNC(=O)Nc3c(F)cccc3F)c2)c(O)c(-c2cc3c(N)[nH]ccc-3n2)c1 | 2.4 | 0.0026 | – | – | – | >20
CC(C)(C(=O)O)c1cc(-c2cccc(CNC(=O)Nc3ccc(C(=O)O)cc3)c2)c(O)c(-c2cc3c(N)[nH]ccc-3n2)c1 | 5.8 | 0.02 | – | – | – | >20

Continued, in another order:

2PT [1] [µM] | Ki (Coagulation factor VII) [µM] | Ki (Trypsin) [µM] | Ki (Prothrombin) [µM] | Ki (Coagulation factor X) [µM] | SMILES | 2aPTT [2] [µM]
12 | 0.081 | 38 | 99 | 54 | Nc1[nH]ccc2nc(-c3cccc(-c4cccc(CNC(=O)[C@@H](O)Cc5ccccc5)c4)c3O)cc1-2 | 22
6.4 | 0.015 | – | – | – | CC(C)(C(=O)O)c1cc(-c2cccc(CNC(=O)[C@@H](O)Cc3ccccc3)c2)c(O)c(-c2cc3c(N)[nH]ccc-3n2)c1 | 17
4.5 | 0.0013 | – | – | – | Nc1[nH]ccc2nc(-c3cc(C(=O)O)cc(-c4cccc(CNC(=O)[C@@H](O)Cc5ccccc5)c4)c3O)cc1-2 | 3.7
